MC4R barr agon: agonists of human melanocortin 4 receptor (MC4R) beta-arrestin | AID 540308 | U2OS MC4R beta-arrestin complementation, luminescence; percent of melanotan II response, DMSO zero | actives 0.98% (n = 360,000) | activation, % at 8.9 µM;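 active = activation above a per-plate cutoff, the mean activation of sample wells on that plate plus 3 SD, cut at about 8% in these data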
Target sequence (P32245 whole entry, looked up): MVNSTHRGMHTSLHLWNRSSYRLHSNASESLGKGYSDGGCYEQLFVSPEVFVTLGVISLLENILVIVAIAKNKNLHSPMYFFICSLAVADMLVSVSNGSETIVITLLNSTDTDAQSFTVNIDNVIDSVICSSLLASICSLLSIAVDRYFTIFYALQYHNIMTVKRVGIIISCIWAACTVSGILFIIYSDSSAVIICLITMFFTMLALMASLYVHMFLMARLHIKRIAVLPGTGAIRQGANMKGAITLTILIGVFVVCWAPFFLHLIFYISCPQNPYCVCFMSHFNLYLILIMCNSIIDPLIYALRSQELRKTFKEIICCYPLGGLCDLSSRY
MC4R antagonist: human MC4R antagonism in cAMP assay. P32245. MC4R-expressing cells, MTII-stimulated cAMP, LANCE TR-FRET. inhibition, % at 6.5 µM. actives 0.48% (n = 360,000). AID 540295;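 active = inhibition above its plate's cutoff, the mean of tested wells on that plate plus 3 SD, cut at about 29% in these data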;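 also: 0% = Melanotan II alone and 100% = Melanotan II plus saturating MCL0020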
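System: U2OS-MC4R stable cell line; Technique: Eu-cAMP/anti-cAMP TR-FRET, emission 671 nm; Repeats: single well per compound; Also added: Melanotan II; Dosing: one concentration, 6.5 µM nominal; Schedule: 30-min compound, 1-h challenge, 1-h detection, room temperature.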
HTR2A ag: mouse HTR2A agonism via beta-arrestin recruitment | P35363 | CHO-K1 mHTR2A beta-arrestin complementation, luminescence; percent of 30 µM serotonin response | activation, % at 7.6 µM | actives 0.66% (n = 360,000) | AID 624169;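 active = activation above a run cutoff, the mean activation of all tested compounds plus 3 SD, cut at about 14% in these data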;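 also: 0% = plate median of compound wells and 100% = 30 µM serotonin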
EBI2 antag: EBI2 (human) antagonism | AID 651636 | inhibition, % at 5 µM | EBI2 beta-arrestin recruitment, luminescence, 7a,25-OHC stimulated | P32249 | actives 0.81% (n = 360,000); in the data active = inhibition above about 38%;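 also: enzyme fragment complementation signal reports receptor beta-arrestin coupling in cells; 0% = agonist plus DMSO wells and 100% = wells without agonist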
Target sequence (P32249 whole entry, looked up, the tested form may be a part): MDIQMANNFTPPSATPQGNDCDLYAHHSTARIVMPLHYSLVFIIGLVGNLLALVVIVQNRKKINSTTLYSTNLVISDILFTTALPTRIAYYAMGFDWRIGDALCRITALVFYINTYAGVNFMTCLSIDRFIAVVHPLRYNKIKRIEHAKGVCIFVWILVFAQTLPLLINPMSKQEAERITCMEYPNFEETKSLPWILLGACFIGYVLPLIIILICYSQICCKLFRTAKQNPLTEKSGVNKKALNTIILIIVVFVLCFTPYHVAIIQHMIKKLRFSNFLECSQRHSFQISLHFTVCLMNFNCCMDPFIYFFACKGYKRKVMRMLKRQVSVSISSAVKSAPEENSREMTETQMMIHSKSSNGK
MOR ag counter: OPRM1 agonism in mouse HTR2A counterscreen. actives 5.3% (n = 2,300). AID 624380. shares compounds with HTR2A ag. activation, % at 9.3 µM. U2OS OPRM1 beta-arrestin PathHunter, luminescence; DMSO 0%, DAMGO 9.3 µM 100%;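 active = mean activation above the mean of DMSO-only wells plus 3 SD, cut at about 0.5% in these data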
HTR2A ag conf: confirmation of mouse HTR2A serotonin receptor agonists; shares compounds with HTR2A ag; CHO-K1 PathHunter beta-arrestin recruitment, luminescence; DMSO 0%, 30 µM serotonin 100%; activation, % at 7.6 µM; actives 19% (n = 2,300); AID 624381;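 active = mean activation across triplicates above the hit threshold derived in the original primary screen, cut at about 15% in these data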
EBI2 conf: EBI2 (human) antagonism, single concentration confirmation. EBI2 beta-arrestin luminescence, 7a,25-OHC antagonism. inhibition, % at 5 µM. AID 651997. actives 29% (n = 2,400). shares compounds with EBI2 antag;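 active = inhibition of at least 50%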
EBI2 ag: activates EBI2, counter-screen for EBI2 antagonists. shares compounds with EBI2 antag. EBI2-expressing cells, agonist mode, luminescence, 60 min; 0% vehicle, 100% 7α,25-dihydroxycholesterol control. activation, % at 5 µM. 2,400 tested, under 10 active;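 active = activation of at least 50%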
bGal cs: beta-galactosidase inhibition counter-screen; actives 1% (n = 2,400); purified beta-galactosidase, luminescent Galacton Star, 15 min; inhibition, % at 5 µM; shares compounds with EBI2 antag; AID 652176;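 active = replicate-average signal at least 3 plate SD below neutral wells, shown as high inhibition, flagging enzyme-inhibiting false positives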;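 also: 0% = DMSO wells with enzyme and 100% = wells lacking enzyme; higher means stronger loss of beta-gal luminescence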
The depositor's hits bear a star; x = no result shown. Most compounds without a hit are left out; they make up all but 2.8% or so of the library.

SMILES	MC4R barr agon	MC4R antagonist	HTR2A ag	EBI2 antag	MOR ag counter	HTR2A ag conf	others
CCOC(=O)N1CCC(N(C(=O)Nc2ccc(Cl)c(Cl)c2)C(C)CC)CC1 (configuration not stated)	0.7	7.1	15.5*	1.3	-0.1	-2.1
C=C(C)C(=O)OCC(O)COc1ccc(C(C)(C)c2ccc(OCC(O)COC(=O)C(=C)C)cc2)cc1 (configuration not stated)	1.7	20.8	16.6*	2.3	0.0	2.2
CNc1nc2c(N)ncnc2n1[C@H]1O[C@@H](CO)[C@H](O)[C@@H]1O	1.0	10.4	-8.2	0.6	x	x
Nc1ccn(C2C=CC(CO)O2)c(=O)n1 (configuration not stated)	x	x	-4.7	-9.8	x	x
Cc1c(C(=O)OCC(=O)c2c(N)n(CC(C)C)c(=O)n(C)c2=O)oc2ccccc12	-0.4	4.0	18.4*	24.8	-0.3	-0.5
Cc1ccc(OC(=O)N(C)C[C@H]2OCc3cn(nn3)CCCC(=O)N([C@H](C)CO)C[C@@H]2C)cc1	-0.9	1.0	0.7	-5.7	x	x
CCN(CC)C(=O)Cn1c(=O)n(-c2ccc(CC(=O)NCc3ccccc3)cc2)c(=O)c2sccc21	-0.1	11.7	0.3	3.3	x	x
Cc1ccc(CN2C(=O)CSCC2(C)C(=O)NCc2ccccc2)cc1 (configuration not stated)	x	x	-1.5	2.8	x	x
CC(C)NNC(=O)c1ccncc1	-1.0	3.8	28.5*	-8.0	-0.7	44.8*
CCc1ccccc1NC(=O)N1CCc2ccccc21	-0.5	12.0	16.5*	-8.2	-0.5	-4.1
COC1=C/C(=C/c2c(O)c(C#N)c3ccccn23)C=CC1=O	-1.8	-16.5	20.4*	-11.1	-0.6	-7.5
C[C@@H]1CN([C@H](C)CO)C(=O)c2cc(Br)cnc2O[C@@H]1CN(C)C(=O)c1cccc(F)c1	0.2	14.0	-0.7	-11.1	x	x
COc1ccc(N=C2C(=Nc3ccc(OC)cc3)N(c3ccc(OC)cc3)C(=S)N2c2ccccc2)cc1	-2.2	5.1	16.0*	63.7*	-0.6	-2.7	EBI2 conf=18.5;EBI2 ag=0.8;bGal cs=4.3
CCOc1ccc(NCC(=O)c2ccc(C)cc2)cc1	-1.2	0.2	6.3	-6.5	x	x
Fc1ccc(CN2CCN(c3ncccn3)CC2)cc1	0.7	9.8	22.6*	-9.2	1.3*	142.0*
Cc1ccc(NC(=O)NC(=O)COC(=O)c2ccc(O)cc2O)c(C)c1	5.8	9.7	14.9*	-8.2	-0.3	-1.2
COC(=O)C1=C(C)N(Cc2ccccc2)C(=NCC(C)C)N[C@H]1c1cccc(F)c1	-0.2	1.5	-0.3	9.5	x	x
O=C(CN1CCN(c2ccccn2)CC1)Nc1ccc(Oc2ccccc2)cc1	3.1	8.9	33.5*	0.3	-0.6	92.2*
COc1cc(C(=O)N2CCCCC2c2cc(C(=O)NC(C)C)no2)cc(OC)c1C (configuration not stated)	-0.1	-4.2	-3.8	1.3	x	x
CC(C)(C)Nc1ncnc2sc(-c3ccccc3)cc12	6.6	-4.0	23.0*	73.0*	0.5*	5.2	EBI2 conf=39.6;EBI2 ag=5.1;bGal cs=8.9
CC1=CC2(C)C(C3C(C)=CC2(C)C(=O)C3(C)O)C(C)(O)C1=O (configuration not stated)	-0.3	4.8	-0.2	6.5	x	x
CCC(C)(C)NC(=O)CN(C(=O)c1csnn1)c1ccccc1-c1ccccc1	-1.2	7.8	16.2*	-0.2	-0.8	-4.2
COc1cc(NC(=O)C2(C)CCN2C(=O)C(C)C)cc(OC)c1OC (configuration not stated)	2.9	-0.9	-0.9	9.6	x	x
COc1ccc(Cc2c(O)nc(SCC(=O)c3ccc(OC)cc3)[nH]c2=O)cc1	-0.8	12.9	0.0	-2.8	x	x
O=C(Nc1ccccc1Cl)c1cnccn1	0.7	6.1	-2.1	-10.3	x	x
SMILES	MC4R barr agon	MC4R antagonist	HTR2A ag	EBI2 antag	MOR ag counter	HTR2A ag conf	others
O=C(CN1CCCN(Cc2ccc(F)cc2Cl)C1=O)NC1CCCCCCC1	0.8	6.1	-5.1	0.7	x	x
COc1cccc(CN2CCN(c3ncccn3)CC2)c1OC	1.9	2.0	25.2*	8.0	-0.6	81.4*
Cc1cc(N/N=C/c2ccc(O)c(C)c2O)nc(-c2ccccc2O)n1	1.8	8.9	20.1*	-11.3	0.5	64.6*
Cc1nn(CC2CC2)c(=O)n1-c1cccc(Cl)c1	-3.3	6.0	20.3*	-5.3	-0.5	-3.1
Cc1c(C)c2ccc(OCC(=O)N3CCN(c4ccccc4)CC3)cc2oc1=O	-1.0	-6.8	2.3	3.6	x	x
CC1CCCCN1CCNC(=O)C1CCN(S(=O)(=O)N2CCCCC2)CC1 (configuration not stated)	-1.5	9.5	15.4*	-2.5	-0.5	-2.1
CCOc1ccc(S(=O)(=O)Nc2ccn(C)n2)cc1	-1.1	-2.5	0.9	0.9	x	x
Cc1cc(C)c(O)c(-c2n[nH]c3c2C(c2cccc(O)c2)N(Cc2ccco2)C3=O)c1 (configuration not stated)	7.9	14.4	99.5*	7.5	0.1	56.9*
CCOc1cc(N2CCOCC2)c(OCC)cc1NC(=O)CN1C(=O)NC2(CCCCCCC2)C1=O	-0.7	11.3	4.7	0.2	x	x
CC(C)c1nc2sc3c(=S)nc[nH]c3c2c2c1CCC2	1.1	1.6	15.8*	9.8	-0.6	-0.9
CCOC(=O)c1[nH]c(C)c(C(=O)OCC(=O)N(Cc2ccccc2)C(C)C)c1C	-0.6	-2.5	19.6*	15.2	-0.6	-0.6
O=C(CCC(=O)c1cccs1)OCc1ccc([N+](=O)[O-])cc1	-0.5	-9.6	4.7	-6.1	x	x
O=C(NCc1cccs1)c1cnc(Cl)c(Cl)c1	-2.0	20.6	2.9	12.1	x	x
Cn1ccnc1SCC(=O)Nc1cc(F)ccc1F	-3.6	2.9	-4.8	-4.3	x	x
Cc1cccnc1C1=NOC(Cc2ccccc2)C(=O)N1CCOc1ccc(F)cc1 (configuration not stated)	-0.4	2.1	0.7	-0.2	x	x

Screens: PubChem BioAssay, several laboratories
